Assay results from ChEMBL document CHEMBL3627703, “Synthetic, structural mimetics of the β-hairpin flap of HIV-1 protease inhibit enzyme function” (Bioorg Med Chem, 2015).
Activity calls are given as the source filed them. The calls are words filed in the database; no cut-off is given here.

Legend:
[1] = biological target: Protease (Human immunodeficiency virus 1, UniProt Q9YQ12); assay: Inhibition of recombinant HIV-1 protease expressed in Escherichia coli using Arg-Glu (EDANS)-Ser-Gln-Asn-Tyr-Pro-Ile-Val-Gln Lys(DABCYL)-Arg as substrate by spectrofluorometric analysis
Sequence of Protease (Q9YQ12 whole entry): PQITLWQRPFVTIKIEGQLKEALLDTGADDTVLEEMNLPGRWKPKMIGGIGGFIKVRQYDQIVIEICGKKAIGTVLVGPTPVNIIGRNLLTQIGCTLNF
Summary of the method: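 Recombinant HIV-1 PR refolded from E. coli inclusion bodies, active concentration set by active-site titration, final 30–40 nM. Assay at 25 °C in 10 mM sodium acetate, 1 M NaCl, 2% DMSO, pH 5.0. Fluorogenic substrate at 16.7 μM, inhibitor 0–200 μM (20 mM DMSO stocks). Hydrolysis followed at excitation 340 / emission 490 nm. Ki from fitting to tight-binding competitive inhibition equations.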

[2] = tested on: Human immunodeficiency virus 1; assay: Antiviral activity against HIV-1 infected in human TZM-bl cells assessed as inhibition of viral replication at 50 to 100 uM by luciferase reporter assay; format: functional, organism-based
[3] = tested on: MT4; assay: Cytotoxicity against human MT4 cells assessed as viable cells at 100 uM after 3 days by tryptan blue dye assay; format: cell-based; conditions: mt4, 72 h
Summary of the method: (§1)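 MT-4 cells seeded at 2 × 10⁵ cells/ml in RPMI with 10% heat-inactivated FBS, carrying carrier alone or inhibitor at 10, 50 or 100 μM (0.25% DMSO final), 37 °C, 5% CO₂. Viable cells counted by trypan blue exclusion after three days; triplicate.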

[4] = tested on: MT4; assay: Cytotoxicity against human MT4 cells assessed as viable cells at 50 uM after 3 days by tryptan blue dye assay; format: cell-based; conditions: mt4, 72 h; summary of the method: as §1

SMILES | Ki [1] | also measured
CC(C)C[C@H]1N=C(c2ccccc2)c2ccc(C(=O)O)cc2N(Cc2ccc(C3CCCCC3)cc2)C1=O | 68 µM | 
CC1=N[C@H](CC(C)C)C(=O)Nc2cc(C(=O)OC(C)(C)C)ccc21 | > 200 µM | 
CCCCCCCCCCNC(=O)CN1C(=O)[C@@H](CC(C)C)N=C(C)c2ccc(C(=O)OC(C)(C)C)cc21 | > 200 µM | 
CC1=N[C@@H](CC(C)C)C(=O)N(Cc2ccc(C3CCCCC3)cc2)c2cc(C(=O)O)ccc21 | 27 µM | 
CCCCCCNC(=O)CN1C(=O)[C@@H](CC(C)C)N=C(C)c2ccc(C(=O)OC(C)(C)C)cc21 | > 200 µM | 
CCCCCCCCCCCCCCCCNC(=O)CN1C(=O)[C@@H](CC(C)C)N=C(C)c2ccc(C(=O)OC(C)(C)C)cc21 | 165 µM | 
CC1=N[C@H](Cc2ccccc2)C(=O)N(Cc2ccc(C3CCCCC3)cc2)c2cc(C(=O)O)ccc21 | 72 µM | 
CC1=N[C@H](CC(C)C)C(=O)N(Cc2ccc(C(C)(C)C)cc2)c2cc(C(=O)O)ccc21 | 46 µM | 
CCC(C)[C@@H]1N=C(C)c2ccc(C(=O)O)cc2NC1=O (single isomer, unassigned) | 158 µM | 
CC1=N[C@H](CC(C)C)C(=O)Nc2cc(C(=O)O)ccc21 | > 200 µM | 
CC1=N[C@@H](C)C(=O)Nc2cc(C(=O)OC(C)(C)C)ccc21 | > 200 µM | 
CC1=N[C@@H](CC(C)C)C(=O)Nc2cc(C(=O)O)ccc21 | > 200 µM | 
CC1=N[C@H](CC(C)C)C(=O)N(CC(=O)N2CCN(C(=O)OCC3c4ccccc4-c4ccccc43)CC2)c2cc(C(=O)O)ccc21 | 49 µM | 
CCCCCCCCCCNC(=O)CN1C(=O)[C@@H](CC(C)C)N=C(C)c2ccc(C(=O)O)cc21 | 11 µM | inhibition [2]: Active; Activity [3]: Toxic; Activity [4]: Non-toxic
CC1=NCC(=O)N(Cc2ccc(C3CCCCC3)cc2)c2cc(C(=O)O)ccc21 | 85 µM | 
CC1=N[C@H](Cc2ccccc2)C(=O)Nc2cc(C(=O)OC(C)(C)C)ccc21 | 88 µM | 
CC1=N[C@@H](Cc2ccccc2)C(=O)Nc2cc(C(=O)O)ccc21 | > 200 µM | 
CC1=N[C@H](Cc2ccccc2)C(=O)N(Cc2ccc(C3CCCCC3)cc2)c2cc(C(=O)OC(C)(C)C)ccc21 | 131 µM | 
CC1=N[C@H](CC(C)C)C(=O)N(CC(=O)N2CCN(C(=O)OCc3ccccc3)CC2)c2cc(C(=O)O)ccc21 | 81 µM | 

SMILES | Ki [1] | also measured
CC1=N[C@@H](CC(C)C)C(=O)N(Cc2ccc(C3CCCCC3)cc2)c2cc(C(=O)OC(C)(C)C)ccc21 | 76 µM | 
CC1=N[C@H](CC(C)C)C(=O)N(Cc2ccccc2)c2cc(C(=O)O)ccc21 | > 200 µM | 
CCC(C)[C@@H]1N=C(C)c2ccc(C(=O)OC(C)(C)C)cc2N(Cc2ccc(C3CCCCC3)cc2)C1=O (single isomer, unassigned) | 108 µM | 
CC1=N[C@@H](Cc2ccccc2)C(=O)N(Cc2ccc(C3CCCCC3)cc2)c2cc(C(=O)O)ccc21 | 47 µM | 
CC1=N[C@H](CC(C)C)C(=O)N(Cc2ccc(-c3ccccc3)cc2)c2cc(C(=O)OC(C)(C)C)ccc21 | 62 µM | 
CC1=N[C@H](CC(C)C)C(=O)N(Cc2ccncc2)c2cc(C(=O)O)ccc21 | > 200 µM | 
CC1=N[C@@H](Cc2ccccc2)C(=O)Nc2cc(C(=O)OC(C)(C)C)ccc21 | 64 µM | 
CC1=N[C@H](CC(C)C)C(=O)N(CC(=O)N2CCNCC2)c2cc(C(=O)O)ccc21 | > 200 µM | 
CC1=N[C@H](CC(C)C)C(=O)N(CC(=O)NCCc2ccccc2)c2cc(C(=O)OC(C)(C)C)ccc21 | 95 µM | 
CC(C)C[C@H]1N=C(c2ccccc2)c2ccc(C(=O)OC(C)(C)C)cc2N(Cc2ccc(C3CCCCC3)cc2)C1=O | 88 µM | 
CC1=N[C@H](CC(C)C)C(=O)N(CC(=O)NCCc2ccccc2)c2cc(C(=O)O)ccc21 | 75 µM | 
CCC(C)[C@@H]1N=C(C)c2ccc(C(=O)OC(C)(C)C)cc2NC1=O (single isomer, unassigned) | > 200 µM | 
CC1=N[C@@H](Cc2ccccc2)C(=O)N(Cc2ccc(C3CCCCC3)cc2)c2cc(C(=O)OC(C)(C)C)ccc21 | 54 µM | 
CC1=N[C@@H](C)C(=O)N(Cc2ccc(C3CCCCC3)cc2)c2cc(C(=O)OC(C)(C)C)ccc21 | 88 µM | 
CCCCCCNC(=O)CN1C(=O)[C@@H](CC(C)C)N=C(C)c2ccc(C(=O)O)cc21 | 75 µM | 
CCCCCCCCCCCCCCCCNC(=O)CN1C(=O)[C@@H](CC(C)C)N=C(C)c2ccc(C(=O)O)cc21 | 11 µM | inhibition [2]: Active; Activity [3]: Toxic; Activity [4]: Toxic
CC1=N[C@H](CC(C)C)C(=O)N(CC(C)C)c2cc(C(=O)OC(C)(C)C)ccc21 | 89 µM | 
CC1=N[C@H](CC(C)C)C(=O)N(Cc2ccc(-c3ccccc3)cc2)c2cc(C(=O)O)ccc21 | 21 µM | inhibition [2]: Active; Activity [3]: Toxic; Activity [4]: Non-toxic
CC1=N[C@H](CC(C)C)C(=O)N(Cc2ccc(C3CCCCC3)cc2)c2cc(C(=O)OC(C)(C)C)ccc21 | 65 µM | 

SMILES | Ki [1] | also measured
CC1=NCC(=O)Nc2cc(C(=O)O)ccc21 | 199 µM | 
CC1=N[C@H](CC(C)C)C(=O)N(CC(C)C)c2cc(C(=O)O)ccc21 | > 200 µM | 
CC1=N[C@H](CC(C)C)C(=O)N(CC(=O)N2CCN(C(=O)OC(C)(C)C)CC2)c2cc(C(=O)OC(C)(C)C)ccc21 | 143 µM | 
CC1=N[C@H](CC(C)C)C(=O)N(CC(=O)N2CCN(C(=O)OCc3ccccc3)CC2)c2cc(C(=O)OC(C)(C)C)ccc21 | > 200 µM | 
CC1=N[C@H](Cc2ccccc2)C(=O)Nc2cc(C(=O)O)ccc21 | > 200 µM | 
CC1=N[C@H](CC(C)C)C(=O)N(Cc2ccncc2)c2cc(C(=O)OC(C)(C)C)ccc21 | > 200 µM | 
CC1=N[C@H](CC(C)C)C(=O)N(CC(=O)OC(C)(C)C)c2cc(C(=O)OC(C)(C)C)ccc21 | 119 µM | 
CC1=N[C@H](CC(C)C)C(=O)N(CC(=O)O)c2cc(C(=O)O)ccc21 | > 200 µM | 
CC1=NCC(=O)Nc2cc(C(=O)OC(C)(C)C)ccc21 | > 200 µM | 
CC1=NCC(=O)N(Cc2ccc(C3CCCCC3)cc2)c2cc(C(=O)OC(C)(C)C)ccc21 | 169 µM | 
CC1=N[C@H](CC(C)C)C(=O)N(Cc2ccc(C3CCCCC3)cc2)c2cc(C(=O)O)ccc21 | 19 µM | inhibition [2]: Active; Activity [3]: Toxic; Activity [4]: Non-toxic
CCC(C)[C@@H]1N=C(C)c2ccc(C(=O)O)cc2N(Cc2ccc(C3CCCCC3)cc2)C1=O (single isomer, unassigned) | 53 µM | 
CC1=N[C@H](CC(C)C)C(=O)N(CC(=O)N2CCN(C(=O)OCC3c4ccccc4-c4ccccc43)CC2)c2cc(C(=O)OC(C)(C)C)ccc21 | > 200 µM | 
CC1=N[C@H](CC(C)C)C(=O)N(Cc2ccccc2)c2cc(C(=O)OC(C)(C)C)ccc21 | > 200 µM | 
CC1=N[C@@H](CC(C)C)C(=O)Nc2cc(C(=O)OC(C)(C)C)ccc21 | 193 µM | 
CC1=N[C@@H](C)C(=O)Nc2cc(C(=O)O)ccc21 | > 200 µM | 
CC1=N[C@@H](C)C(=O)N(Cc2ccc(C3CCCCC3)cc2)c2cc(C(=O)O)ccc21 | 56 µM | 
CC1=N[C@H](CC(C)C)C(=O)N(Cc2ccc(C(C)(C)C)cc2)c2cc(C(=O)OC(C)(C)C)ccc21 | 147 µM | 
